Columns and labels:
[1] = tested on: Lewis lung carcinoma cell line; test: Cytotoxicity against mouse LLC cells harboring […] assessed as reduction in cell viability after 24 hrs by MTT assay; type: functional, cell-based
In short: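 Cells exposed to compounds; viability read at 24, 48 and 72 h. Every experiment run in triplicate.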

[2] = Tmax in C57BL/6J mouse brain at 10 mg/kg, ip treated daily for 7 consecutive days by LC/MS/MS analysis; type: ADME, organism-based
Mus musculus [3] = test: Toxicity in C57BL/6J mouse assessed as globulin level at 5 mg/kg, ip treated daily for 7 consecutive days measured after 24 hrs post last dose […]; type: organism-based; conditions: in vivo
In short: (§1)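 Female C57BL6 mice given 5 mg/kg i.p. daily for 7 days; blood taken at sacrifice 24 h after last dose for clinical chemistry panel: electrolytes, minerals, total protein, albumin, globulin, A/G ratio, BUN, ALT, AST, GLDH, cholestasis markers, ALP, bilirubin, amylase, creatine kinase.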

[4] = biological target: Sodium-dependent serotonin transporter (Homo sapiens, UniProt P31645); test: Displacement of [3H]Citalopram from human SERT expressed in HEK cells by radioligand binding assay; type: cell-based
Sequence of Sodium-dependent serotonin transporter (P31645 whole entry): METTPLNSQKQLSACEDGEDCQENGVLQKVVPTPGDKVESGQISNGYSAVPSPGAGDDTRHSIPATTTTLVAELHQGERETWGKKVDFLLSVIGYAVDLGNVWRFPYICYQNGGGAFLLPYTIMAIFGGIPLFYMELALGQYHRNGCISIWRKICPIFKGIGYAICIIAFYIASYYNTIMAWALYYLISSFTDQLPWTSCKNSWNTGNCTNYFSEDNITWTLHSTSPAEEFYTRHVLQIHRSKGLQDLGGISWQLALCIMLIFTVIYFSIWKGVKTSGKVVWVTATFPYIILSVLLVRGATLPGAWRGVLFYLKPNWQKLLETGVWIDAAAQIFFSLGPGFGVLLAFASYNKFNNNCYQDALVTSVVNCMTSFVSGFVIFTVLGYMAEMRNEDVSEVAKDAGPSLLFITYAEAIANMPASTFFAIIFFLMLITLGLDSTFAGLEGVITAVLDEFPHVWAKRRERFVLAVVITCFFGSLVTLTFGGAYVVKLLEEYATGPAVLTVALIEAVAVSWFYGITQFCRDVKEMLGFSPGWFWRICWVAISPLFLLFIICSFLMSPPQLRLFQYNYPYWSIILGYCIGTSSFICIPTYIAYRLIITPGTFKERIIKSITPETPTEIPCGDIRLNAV

[5] = biological target: 5-hydroxytryptamine receptor 5A (Homo sapiens, UniProt P47898); test: Displacement of [3H]LSD from human 5-HT5A receptor expressed in Flp-In CHO cells by radioligand binding assay; type: cell-based
Sequence of 5-hydroxytryptamine receptor 5A (P47898 whole entry): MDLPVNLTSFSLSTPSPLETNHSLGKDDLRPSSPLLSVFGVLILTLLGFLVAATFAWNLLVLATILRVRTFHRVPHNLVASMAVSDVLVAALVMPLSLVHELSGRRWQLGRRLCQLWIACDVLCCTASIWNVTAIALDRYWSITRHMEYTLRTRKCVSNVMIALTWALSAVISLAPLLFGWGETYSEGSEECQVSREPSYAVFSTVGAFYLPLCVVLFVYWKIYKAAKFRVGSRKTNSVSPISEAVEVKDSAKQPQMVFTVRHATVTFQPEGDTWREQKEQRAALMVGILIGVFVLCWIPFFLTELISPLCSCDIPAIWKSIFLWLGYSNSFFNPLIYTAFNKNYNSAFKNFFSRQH

Mus musculus [6] = test: Toxicity in C57BL/6J mouse assessed as minerals level at 5 mg/kg, ip treated daily for 7 consecutive days measured after 24 hrs post last dose […]; type: organism-based; conditions: in vivo; in short: as §1
[7] = Drug distribution in C57BL/6J mouse adipose tissue at 5 mg/kg, ip treated daily for 7 consecutive days measured after 24 hrs post last dose by LC/MS/MS analysis; type: ADME, organism-based; conditions: in vivo
In short: (§2)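 Female C57BL6 mice dosed 5 mg/kg i.p. once daily for seven consecutive days; sacrificed 24 h after last injection, organs stored at −80 °C. Plasma, brain, lungs and adipose tissue analysed by LC-MS/MS for drug concentration (nM); n = 5.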

Mus musculus [8] = test: Toxicity in C57BL/6J mouse assessed as bilirubin level at 5 mg/kg, ip treated daily for 7 consecutive days measured after 24 hrs post last dose […]; type: organism-based; conditions: in vivo; in short: as §1
Mus musculus [9] = test: Toxicity in C57BL/6J mouse assessed as decrease in blood urea nitrogen level at 5 mg/kg, ip treated daily for 7 consecutive days measured after 24 hrs post last dose […]; conditions: in vivo
Mus musculus [10] = test: Toxicity in C57BL/6J mouse assessed as effect on lung weight at 5 mg/kg, ip treated daily for 7 consecutive days measured after 24 hrs post last dose; type: organism-based; conditions: in vivo
In short: (§3)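 Female C57BL6 mice treated 5 mg/kg i.p. once daily for seven days; killed 24 h after final injection and organs collected and weighed.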

Mus musculus [11] = test: Toxicity in C57BL/6J mouse assessed as creatine kinase level at 5 mg/kg, ip treated daily for 7 consecutive days measured after 24 hrs post last dose […]; type: organism-based; conditions: in vivo; in short: as §1
Mus musculus [12] = test: Toxicity in C57BL/6J mouse assessed as electrolytes level at 5 mg/kg, ip treated daily for 7 consecutive days measured after 24 hrs post last dose […]; type: organism-based; conditions: in vivo; in short: as §1
[13] = Drug distribution in C57BL/6J mouse lung at 5 mg/kg, ip treated daily for 7 consecutive days measured after 24 hrs post last dose by LC/MS/MS analysis; type: ADME, organism-based; conditions: in vivo; in short: as §2
Mus musculus [14] = test: Toxicity in C57BL/6J mouse assessed as alanine aminotransferase level at 5 mg/kg, ip treated daily for 7 consecutive days measured after 24 hrs post last dose […]; type: organism-based; conditions: in vivo; in short: as §1
Mus musculus [15] = test: Toxicity in C57BL/6J mouse assessed as effect on brain weight at 5 mg/kg, ip treated daily for 7 consecutive days measured after 24 hrs post last dose; type: organism-based; conditions: in vivo; in short: as §3
Mus musculus [16] = test: Toxicity in C57BL/6J mouse assessed as increase in glutamate dehydrogenase level at 5 mg/kg, ip treated daily for 7 consecutive days measured after 24 hrs post last dose […]; type: organism-based; conditions: in vivo; in short: as §1
Mus musculus [17] = test: Toxicity in C57BL/6J mouse assessed as cholestasis level at 5 mg/kg, ip treated daily for 7 consecutive days measured after 24 hrs post last dose […]; type: organism-based; conditions: in vivo; in short: as §1
Mus musculus [18] = test: Toxicity in C57BL/6J mouse assessed as amylase level at 5 mg/kg, ip treated daily for 7 consecutive days measured after 24 hrs post last dose […]; type: organism-based; conditions: in vivo; in short: as §1
Mus musculus [19] = test: Toxicity in C57BL/6J mouse assessed as effect on kidney weight at 5 mg/kg, ip treated daily for 7 consecutive days measured after 24 hrs post last dose; type: organism-based; conditions: in vivo; in short: as §3
Mus musculus [20] = test: Toxicity in C57BL/6J mouse assessed as ratio of albumin to globulin level at 5 mg/kg, ip treated daily for 7 consecutive days measured after 24 hrs post last dose […]; type: organism-based; conditions: in vivo; in short: as §1
Mus musculus [21] = test: Toxicity in C57BL/6J mouse assessed as aspartate aminotransferase level at 5 mg/kg, ip treated daily for 7 consecutive days measured after 24 hrs post last dose […]; type: organism-based; conditions: in vivo; in short: as §1
Mus musculus [22] = test: Toxicity in C57BL/6J mouse assessed as effect on liver weight at 5 mg/kg, ip treated daily for 7 consecutive days measured after 24 hrs post last dose; type: organism-based; conditions: in vivo; in short: as §3
Histamine H1 receptor [23] = biological target: T1, Histamine H1 receptor (Homo sapiens, UniProt P35367); test: Displacement of [3H]Pyrilamine from human H1 receptor expressed in HEK cells by radioligand binding assay; type: cell-based
T1 sequence (P35367 whole entry): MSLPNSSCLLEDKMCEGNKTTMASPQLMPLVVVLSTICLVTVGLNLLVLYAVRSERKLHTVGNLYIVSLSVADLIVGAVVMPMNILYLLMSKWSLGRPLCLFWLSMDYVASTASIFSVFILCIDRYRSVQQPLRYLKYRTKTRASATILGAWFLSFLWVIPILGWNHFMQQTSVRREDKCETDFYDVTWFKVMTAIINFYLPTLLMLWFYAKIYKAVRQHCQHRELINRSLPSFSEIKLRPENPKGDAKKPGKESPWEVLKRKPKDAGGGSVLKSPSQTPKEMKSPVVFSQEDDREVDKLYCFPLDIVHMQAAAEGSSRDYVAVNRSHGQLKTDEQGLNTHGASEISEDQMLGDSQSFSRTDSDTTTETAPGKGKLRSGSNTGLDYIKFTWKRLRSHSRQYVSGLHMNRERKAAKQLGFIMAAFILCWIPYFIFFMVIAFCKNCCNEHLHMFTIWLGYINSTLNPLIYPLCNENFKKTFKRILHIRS

[24] = biological target: 5-hydroxytryptamine receptor 6 (Homo sapiens, UniProt P50406); test: Displacement of [3H]LSD from human 5-HT6 receptor expressed in HEK cells by radioligand binding assay; type: cell-based
Sequence of 5-hydroxytryptamine receptor 6 (P50406 whole entry): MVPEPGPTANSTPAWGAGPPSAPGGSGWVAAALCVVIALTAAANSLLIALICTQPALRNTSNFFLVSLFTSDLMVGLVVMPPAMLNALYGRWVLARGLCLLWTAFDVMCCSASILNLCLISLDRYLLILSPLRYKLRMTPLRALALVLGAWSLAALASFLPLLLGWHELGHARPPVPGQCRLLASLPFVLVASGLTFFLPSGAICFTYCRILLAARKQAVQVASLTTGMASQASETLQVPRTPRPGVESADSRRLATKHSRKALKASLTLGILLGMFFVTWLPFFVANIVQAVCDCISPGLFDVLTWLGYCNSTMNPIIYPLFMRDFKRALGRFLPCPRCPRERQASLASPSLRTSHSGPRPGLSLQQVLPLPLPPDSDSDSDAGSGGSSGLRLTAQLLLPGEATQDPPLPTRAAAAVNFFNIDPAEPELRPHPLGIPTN

Mus musculus [25] = test: Toxicity in C57BL/6J mouse assessed as effect on heart weight at 5 mg/kg, ip treated daily for 7 consecutive days measured after 24 hrs post last dose; type: organism-based; conditions: in vivo; in short: as §3
[26] = Drug distribution in C57BL/6J mouse brain at 5 mg/kg, ip treated daily for 7 consecutive days measured after 24 hrs post last dose by LC/MS/MS analysis; type: ADME, organism-based; conditions: in vivo; in short: as §2
Histamine H1 receptor [27] = biological target: T1, Histamine H1 receptor; test: Displacement of [3H]Pyrilamine from human H1 receptor expressed in HEK cells by radioligand binding assay relative to control; type: cell-based; design: concentration or dose not given beside the values; conditions: concentration not given here
Mus musculus [28] = test: Toxicity in C57BL/6J mouse assessed as albumin level at 5 mg/kg, ip treated daily for 7 consecutive days measured after 24 hrs post last dose […]; type: organism-based; conditions: in vivo; in short: as §1
Mus musculus [29] = test: Toxicity in C57BL/6J mouse assessed as reduction in alkaline phosphatase level at 5 mg/kg, ip treated daily for 7 consecutive days measured after 24 hrs post last dose […]; type: organism-based; conditions: in vivo; in short: as §1
Mus musculus [30] = test: Toxicity in C57BL/6J mouse assessed as effect on spleen weight at 5 mg/kg, ip treated daily for 7 consecutive days measured after 24 hrs post last dose; type: organism-based; conditions: in vivo; in short: as §3
Mus musculus [31] = test: Toxicity in C57BL/6J mouse assessed as total protein level at 5 mg/kg, ip treated daily for 7 consecutive days measured after 24 hrs post last dose […]; type: organism-based; conditions: in vivo; in short: as §1
[32] = biological target: Alpha-2C adrenergic receptor (Homo sapiens, UniProt P18825); test: Displacement of [3H]Rauwolscine from human alpha 2C adrenergic receptor expressed in MDCK cells by radioligand binding assay; type: cell-based
Sequence of Alpha-2C adrenergic receptor (P18825 whole entry): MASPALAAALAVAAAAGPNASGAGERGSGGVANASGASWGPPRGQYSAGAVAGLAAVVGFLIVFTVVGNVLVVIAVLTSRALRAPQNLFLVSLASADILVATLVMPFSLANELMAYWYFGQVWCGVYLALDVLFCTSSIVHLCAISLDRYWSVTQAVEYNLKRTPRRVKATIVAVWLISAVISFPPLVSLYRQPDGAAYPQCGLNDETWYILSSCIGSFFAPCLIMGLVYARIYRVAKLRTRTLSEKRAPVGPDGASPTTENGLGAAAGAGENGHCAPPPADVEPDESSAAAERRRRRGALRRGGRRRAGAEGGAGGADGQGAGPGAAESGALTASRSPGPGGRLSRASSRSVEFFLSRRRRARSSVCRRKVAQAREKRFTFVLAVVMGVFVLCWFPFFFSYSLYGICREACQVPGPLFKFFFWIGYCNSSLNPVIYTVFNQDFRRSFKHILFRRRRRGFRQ
In short: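 Ki values were calculated from the radioligand displacement data.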

With `COc1ccc(N(CCCCN2CCC(O)(c3ccc(Cl)c(C(F)(F)F)c3)CC2)c2ccc(OC)cc2)cc1` the IC50 [1] was 6.3 µM, the Tmax [2] was 6 h and the Activity (Mus musculus [3]) was “Non-Toxic”. The Ki [4] was 1310 nM, the Ki ([5]; read-out: Ki) was 4.97 µM and the Activity (Mus musculus [6]) was “Non-Toxic”. For the same compound, the Drug uptake [7] was “Active”, the Activity (Mus musculus [8]) was “Non-Toxic” and the Activity (Mus musculus [9]) was “Non-Toxic”. The Activity (Mus musculus [10]) was “Non-Toxic”, the Activity (Mus musculus [11]) was “Non-Toxic” and the Activity (Mus musculus [12]) was “Non-Toxic”. For the same compound, the Drug uptake [13] was “Active”, the Activity (Mus musculus [14]) was “Non-Toxic” and the Activity (Mus musculus [15]) was “Non-Toxic”. The Activity (Mus musculus [16]) was “Non-Toxic”, the Activity (Mus musculus [17]) was “Non-Toxic” and the Activity (Mus musculus [18]) was “Non-Toxic”. The Activity (Mus musculus [19]) was “Non-Toxic”, the Activity (Mus musculus [20]) was “Non-Toxic” and the Activity (Mus musculus [21]) was “Non-Toxic”. For the same compound, the Activity (Mus musculus [22]) was “Non-Toxic”, the Ki (Histamine H1 receptor [23]; read-out: Ki) was 7030 nM and the Ki [24] was 1400 nM. For the same compound, the Activity (Mus musculus [25]) was “Non-Toxic”, the Drug uptake [26] was “Active” and the inhibition (Histamine H1 receptor [27]) was 71.9%. The Activity (Mus musculus [28]) was “Non-Toxic”, the Activity (Mus musculus [29]) was “Non-Toxic” and the Activity (Mus musculus [30]) was “Non-Toxic”. The Activity (Mus musculus [31]) was “Non-Toxic”.
Work on `OC1(c2ccc(Cl)c(C(F)(F)F)c2)CCN(CCCCN(c2ccc(F)cc2)c2ccc(F)cc2)CC1` yielded an IC50 [1] of 10.8 µM, a Ki [4] of 10000 nM and a Ki ([5]; read-out: Ki) of 4.15 µM. For the same compound, the Ki (Histamine H1 receptor [23]) was “Not Active” and the Ki [24] was 1670 nM.
For `OC1(c2ccc(Cl)c(C(F)(F)F)c2)CCN(CCCC(c2ccc(F)cc2)c2ccc(F)cc2)CC1` [PENFLURIDOL], the IC50 [1] was 6 µM, the Ki [32] was 445 nM and the Drug uptake [7] was “Active”. The Activity (Mus musculus [9]) was “Toxic”, the Drug uptake [13] was “Active” and the Activity (Mus musculus [16]) was “Toxic”. The inhibition (Histamine H1 receptor [27]) was 84% and the Activity (Mus musculus [29]) was “Toxic”.
For `OC1(c2ccc(Cl)c(C(F)(F)F)c2)CCN(CCCCCc2ccc(F)cc2)CC1`, the IC50 [1] was 26.9 µM, the Ki (Histamine H1 receptor [23]; read-out: Ki) was 718 nM and the inhibition (Histamine H1 receptor [27]) was 69.2%.
For `OC1(c2ccc(Cl)c(C(F)(F)F)c2)CCN(CCCC(c2ccccc2)c2ccccc2)CC1`, the IC50 [1] was 11.4 µM, the Ki [4] was 1180 nM and the Ki ([5]; cho) was “Not Active”. For the same compound, the Ki [24] was 1690 nM.
In the case of `OC1(c2ccc(Cl)c(C(F)(F)F)c2)CCN(CCCCC(c2ccc(F)cc2)c2ccc(F)cc2)CC1`, the IC50 [1] is reported as 5.6 µM, the Activity (Mus musculus [3]) is reported as “Non-Toxic” and the Ki [4] is reported as 428 nM. For the same compound, the Ki ([5]; read-out: Ki) was 0.894 µM, the Activity (Mus musculus [6]) was “Non-Toxic” and the Drug uptake [7] was “Active”. For the same compound, the Activity (Mus musculus [8]) was “Non-Toxic”, the Activity (Mus musculus [9]) was “Non-Toxic” and the Activity (Mus musculus [10]) was “Non-Toxic”. For the same compound, the Activity (Mus musculus [11]) was “Non-Toxic”, the Activity (Mus musculus [12]) was “Non-Toxic” and the Drug uptake [13] was “Active”. The Activity (Mus musculus [14]) was “Non-Toxic”, the Activity (Mus musculus [15]) was “Non-Toxic” and the Activity (Mus musculus [16]) was “Non-Toxic”. The Activity (Mus musculus [17]) was “Non-Toxic”, the Activity (Mus musculus [18]) was “Non-Toxic” and the Activity (Mus musculus [19]) was “Non-Toxic”. The Activity (Mus musculus [20]) was “Non-Toxic”, the Activity (Mus musculus [21]) was “Non-Toxic” and the Activity (Mus musculus [22]) was “Non-Toxic”. The Ki [24] was 1670 nM, the Activity (Mus musculus [25]) was “Non-Toxic” and the Drug uptake [26] was “Active”. The Activity (Mus musculus [28]) was “Non-Toxic”, the Activity (Mus musculus [29]) was “Non-Toxic” and the Activity (Mus musculus [30]) was “Non-Toxic”. The Activity (Mus musculus [31]) was “Non-Toxic”.
In the case of `OC1(c2ccc(Cl)c(C(F)(F)F)c2)CCN(CCCC=C(c2ccc(F)cc2)c2ccc(F)cc2)CC1`, the IC50 [1] is reported as 15.6 µM, the Ki (Histamine H1 receptor [23]; read-out: Ki) is reported as 718 nM and the inhibition (Histamine H1 receptor [27]) is reported as 64.6%.
Compound `OC1(c2ccc(Cl)c(C(F)(F)F)c2)CCN(CCCN(c2ccc(F)cc2)c2ccc(F)cc2)CC1` has an IC50 [1] of 7 µM, a Ki [4] of 903 nM and a Ki (Histamine H1 receptor [23]; read-out: Ki) of 814 nM. For the same compound, the Ki [24] was 1680 nM and the inhibition (Histamine H1 receptor [27]) was 88.5%.
